Compound activity deposited in PubChem BioAssay by several laboratories.
Rows were chosen to be rich in hits. Some 2.9% of all compounds tested hit in one or more screens of this group.
MEKK2mut PB1 HTS – MEK5 binding signal on mutant MEKK2 PB1, primary screen, biochemical, multiplex bead flow cytometry, Alexa488-MEK5; Alexa488-MEK5 binding to MEKK2 mutant; percent response, % at 10 µM; 0.35% of 290,000 active; AID 1530, 2009; in the data active = percent response above about 24%, passing the limit was not always enough
MEKK3 PB1 HTS – modulators of MEKK3-MEK5 PB1 binding, primary screen, biochemical, wildtype MEKK3, multiplex bead flow cytometry, Alexa488-MEK5; 1.4% of 290,000 active; bead-based flow cytometry, Alexa488-MEK5 binding to MEKK3; actives lie on both sides; 0 = blocked by unlabeled MEK5, 100 = vehicle; binding response (% of control), % at 10 µM; AID 1529, 2009; Mitogen-activated protein kinase kinase kinase 3 (Homo sapiens), Q99759;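 active = binding response more than 3 SD above or below the average of its plate-row segment, actives on both sides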;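 also: Alexa488 bead fluorescence after subtracting the streptavidin-only scavenger bead signal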
ATG4B inhibitor – ATG4B protease inhibitors, primary screen, biochemical, fluorescence, uHTS | 0.51% of 340,000 active | AID 504462, 2011 | inhibition, % at 8.33 µM | Cysteine protease ATG4B (Homo sapiens), Q9Y4P1 | ATG4B cleavage of LC3-PLA2, NBD-HPC fluorescence, 1 h; in the data active = inhibition above about 40%
MEKK2wt PB1 HTS – modulators of MEK5 binding to wildtype MEKK2, primary screen, biochemical, multiplex bead flow cytometry, Alexa488-MEK5 | Mitogen-activated protein kinase kinase kinase 2 (Homo sapiens), Q9Y2U5 | Alexa488-MEK5 binding to MEKK2 WT; actives lie on both sides | binding response (% of control), % at 10 µM | 1.1% of 290,000 active; in the data active = binding response below about 67% or above about 130%
Dynein cargo inh – inhibitors of GR-EGFP nuclear translocation, primary screen, dynein cargo transport inhibitor project, imaging, high-content, 3617.4 mouse cells | test concentration mostly 20 µM; stimulated with dexamethasone, 1 µM; active compounds read low | z-score, hits read low | 0.47% of 220,000 active | AID 1381, 2008;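 active = plate z-score of nuclear minus cytoplasmic receptor signal below a set negative limit, without overly bright fluorescence or cell loss, cut at about -3.5 in these data, passing the limit was not always enough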;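 also: z-score of nuclear minus cytoplasmic ring GR-EGFP intensity difference per well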
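Schedule: 48 h induction, then 1 h compound, then 30 min agonist, 37 °C. Buffer or medium: tetracycline-free induction medium containing charcoal-stripped FBS. Reagent: 1.0 µM final dexamethasone stimulus. Evaluation: nuclear versus cytoplasmic GR-EGFP signal, averaged per well. Signal: high-content fluorescence imaging after fixation.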
Beta2AR agonist – beta2AR agonists driving receptor internalization, primary screen, cell-based, FAP fluorogen, flow cytometry. Beta-2 adrenergic receptor (Homo sapiens), P07550. Am2.2-beta2AR cells. response, % (concentration not given with the values). 0.43% of 340,000 active. AID 504454, 2011;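 active = response above a set limit, near 3 SD of response in nonfluorescent compounds, cut at about 42% in these data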
Target sequence (P07550 whole entry, looked up): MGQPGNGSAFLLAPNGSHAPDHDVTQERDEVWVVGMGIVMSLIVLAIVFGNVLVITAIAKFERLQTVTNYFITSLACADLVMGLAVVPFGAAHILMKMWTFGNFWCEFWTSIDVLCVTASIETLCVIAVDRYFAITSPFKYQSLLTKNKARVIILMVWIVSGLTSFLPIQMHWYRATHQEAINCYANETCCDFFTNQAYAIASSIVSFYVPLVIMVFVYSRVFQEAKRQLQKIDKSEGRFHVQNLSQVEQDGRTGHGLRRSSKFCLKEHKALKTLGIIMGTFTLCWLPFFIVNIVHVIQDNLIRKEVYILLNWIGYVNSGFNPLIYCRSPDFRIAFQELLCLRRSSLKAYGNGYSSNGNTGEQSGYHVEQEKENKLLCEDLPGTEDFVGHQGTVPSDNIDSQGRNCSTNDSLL
MEKK2wt confirm – modulators of MEK5 binding to wildtype MEKK2, confirmation, biochemical, single concentration, multiplex bead flow cytometry; shares compounds with MEKK3 PB1 HTS; Alexa488-MEK5 binding to MEKK2 WT; actives lie on both sides; binding response (% of control), % at 10 µM; 2.4% of 5,900 active; AID 1892, 2009; in the data active = binding response below about 16% or above about 210%; inactive = in between
MEKK2mut-MEK5 – mutant MEKK2 PB1-MEK5 binding signal retest – biochemical, single concentration, multiplex bead flow cytometry, confirmation; 2% of 5,900 active; shares compounds with MEKK3 PB1 HTS; AID 1893, 2009; Alexa488-MEK5 binding to MEKK2 mutant; percent response, % at 10 µM; in the data active = percent response mostly above about 71%, no sharp cut-off; inactive = mostly below about 38%;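 also: higher means compound restores mutant binding toward wildtype level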
MEKK3-MEK5 inh – MEKK3 wild-type PB1 binding to MEK5, inhibitors, confirmation, biochemical, bead multiplex flow cytometry, single concentration, wildtype | shares compounds with MEKK3 PB1 HTS | Alexa488-MEK5 binding to MEKK3; active compounds read low | binding response (% of control), % at 10 µM | 1.8% of 5,900 active;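 active = binding response below 72% of control, or above a set upper limit, though filed actives all read lower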;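 also: 100% = DMSO only wells and 0% = binding blocked by excess unlabeled MEK5; lower values mean stronger disruption of MEK5 binding to MEKK3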
Starred values were filed as active, the others as inactive; / = no result shown; [ ] = dose if it differs, or a comment.

SMILES | MEKK2mut PB1 HTS | MEKK3 PB1 HTS | ATG4B inhibitor | MEKK2wt PB1 HTS | Dynein cargo inh | Beta2AR agonist | MEKK2wt confirm | MEKK2mut-MEK5 | MEKK3-MEK5 inh
Cc1oc(-c2ccccc2)cc1C(=O)NCc1ccncc1 | 13 | 102 | -7 | 56*[inhibitor] | -0.51 | 5 | 104 | -4 | 99
Cc1ccc(C)n1N1C(=O)/C(=C\c2ccc(Cl)cc2)SC1=S | 8 | 107 | -1 | 102 | 0.43 | 7 | / | / | /
OCC[C@H]1C[C@@H](O)[C@H](O)[C@]2(CCCCO2)O1 | 4 | 105 | -8 | 106 | -0.23 | 0 | / | / | /
CCC(C)N1C(=O)/C(=C/c2c(NCCCOC(C)C)nc3c(C)cccn3c2=O)SC1=S (stereo unspecified) | 123* | 32*[inhibitor] | 3 | / | -7.4 | / | 59 | -22 | 74
O=C1NNC(c2ccccc2)=N/C1=C\c1ccccc1Cl | -14 | 74 | 5 | 72 | 0.64 | 1 | / | / | /
COC(=O)C(NC(=O)CCC(=O)N[C@@H](C(=O)OC)c1ccccc1)c1ccccc1 (stereo partly specified) | 3 | 103 | -7 | 97 | / | -8 | / | / | /
CCC1CCc2c([nH]c3ccccc3c2=O)O1 (stereo unspecified) | 2 | 147* | -5 | 110 | -0.056 | 3 | 99 | 5 | 103
COc1ccc(-c2n(CC(=O)OC3CC(C)CCC3C(C)C)c3ccccc3[n+]2C)cc1 (stereo unspecified) | 21 | 109 | 21 | 136 | 0.98 | 9 | / | / | /
CSc1ccccc1C(=O)N1CCCC(CCC(=O)NCc2ccc(F)c(F)c2)C1 (stereo unspecified) | 4 | 98 | 10 | 99 | / | 1 | / | / | /
CCCCN(CC)CCNC(=O)c1cc2c(-c3ccc(Cl)cc3)nn(C)c2s1 | 47* | 109 | -2 | 198* | / | 20 | 201 | 98* | 115
O=C(COC(=O)c1ccccc1C(=O)c1ccc(Cl)cc1)NCC1CCCO1 (stereo unspecified) | -6 | 88 | -3 | 90 | 1.5 | 1 | / | / | /
O=C(O)C1CCCN(S(=O)(=O)c2ccc(-c3ccc(=O)[nH]n3)s2)C1 (stereo unspecified) | -7 | 97 | 13 | 96 | / | -4 | / | / | /
N#CCCn1nc2c(c1N)CCC2 | / | / | -3 | / | / | -1 | / | / | /
O=C(Nc1ccccc1N1CCOCC1)c1cccnc1 | 2 | 128* | -10 | 112 | -0.33 | 0 | 106 | 0 | 104
CCC(C)NC(=O)C1CCN(S(=O)(=O)N2CCCC2)CC1 (stereo unspecified) | -20 | 1.0*[inhibitor] | 3 | -3.0*[inhibitor] | -0.55 | 2 | 98 | -4 | 100
Cc1cc(NS(=O)(=O)c2cccs2)no1 | -18 | 2.0*[inhibitor] | -7 | 2.0*[inhibitor] | 0.17 | 4 | 98 | -1 | 98
COc1ccc(/C=N/Nc2cc(N3CCCC3)nc(N3CCCC3)n2)cc1 | 4 | 130* | 11 | 142* | -0.7 | 35 | 160 | 33 | 108
CCn1c(SCC(=O)Nc2ccc3c(c2)OCCO3)nnc1C1CC1 | -1 | 99 | -7 | 98 | / | -1 | / | / | /
CCN(CCCNC(=O)CCn1c(=O)[nH]c2ccccc2c1=O)c1ccccc1 | -12 | 34*[inhibitor] | -17 | 44*[inhibitor] | -0.31 | 5 | 106 | 5 | 102
CCOC(=O)c1cccnc1SCC(=O)N(CC)c1cccc(C)c1 | -5 | 90 | -4 | 94 | 0.25 | 1 | / | / | /
O=C(CSc1nnc(Cc2cc(=O)[nH]c(=O)[nH]2)n1-c1ccccc1)NCC1CCCO1 (stereo unspecified) | 2 | 104 | -7 | 97 | -0.12 | 2 | / | / | /
O=C(CCl)Nc1cccc(Oc2cnccn2)c1 | 3 | 101 | 1 | 100 | / | 11 | / | / | /
COC(=O)C1CCN(C(=O)CN2C(=O)NC(CCc3ccccc3)C2=O)CC1 (stereo unspecified) | 9 | 122* | -4 | 124 | -0.33 | -2 | 99 | -1 | 103
C=CCn1c(SCCN2CCCC2)nc2c([nH]c3ccccc32)c1=O | -14 | 50*[inhibitor] | -18 | 60 | 0.58 | 10 | 105 | 3 | 104
c1ccc(-c2nnc(N3CCCC3)nc2-c2ccccc2)cc1 | 3 | 109 | 3 | 99 | / | -12 | / | / | /
SMILES | MEKK2mut PB1 HTS | MEKK3 PB1 HTS | ATG4B inhibitor | MEKK2wt PB1 HTS | Dynein cargo inh | Beta2AR agonist | MEKK2wt confirm | MEKK2mut-MEK5 | MEKK3-MEK5 inh
COc1cc(C(=O)NCC(=O)OCc2ccc(F)cc2)cc(OC)c1OC | / | / | 0 | / | / | 1 | / | / | /
COC(=O)c1cc(=O)nc2sc3cc(OC)ccc3n12 | 6 | 122* | -7 | 106 | 1.2 | 4 | 107 | 6 | 106
COc1ccc(-c2ccnc(SCC(=O)c3ccc(OC)c(OC)c3)n2)cc1 | 0 | 132* | 0 | 103 | -0.82 | -1 | 99 | 0 | 103
Nc1c(C(=O)O)sc2nc3c(cc12)CCCC3 | 0 | 103 | -4 | 97 | -0.52 | -1 | / | / | /
CCC(C)NC(=O)c1cn(CC)c2ccc(S(=O)(=O)N3CCCCCC3)cc2c1=O (stereo unspecified) | -14 | 89 | -4 | 90 | / | -6 | / | / | /
CCCSc1nc(C)cc(=O)[nH]1 | 2 | 101 | -3 | 105 | 0.53 | -6 | / | / | /
Cc1cccc(NC(=S)N(CCCN2CCCC2)Cc2cccn2Cc2ccc(Cl)cc2)c1 | 65* | 110 | 6 | 206* | 1.1 | 5 | 169 | 41 | 109
COc1ccc(-c2cc(-n3c(C(F)(F)F)nc4ccccc43)n(CCC#N)n2)cc1 | -7 | 82*[inhibitor] | -8 | 86 | -0.31 | 10 | 98 | -10 | 100
O=C1CCN(CCc2ccccc2)CCN1[C@H](CSc1ccc(Br)cc1)Cc1ccccc1 | 2 | 118 | -6 | 154* | 0.45 | -2 | 142 | 36 | 105
O=C(c1ccc([N+](=O)[O-])cc1)N1CCN(C(=O)C2CCCCC2)CC1 | 5 | 104 | -10 | 108 | / | 11 | / | / | /
CCN1CCN(Cc2ccc(NC(=O)c3ccc(C)c(NC(=O)c4cc(-c5ccc(Br)cc5)n[nH]4)c3)cc2C(F)(F)F)CC1 | 75* | 109 | 1 | 150* | -0.18 | 18 | 239* | 126* | 109
